A word on the inhibition: it is the percentage by which the read-out fell short of the control.

For the assay, the target named is T1, Quinolone resistance protein NorA (Staphylococcus aureus) (UniProt P0A0J7).
T1 sequence (whole entry): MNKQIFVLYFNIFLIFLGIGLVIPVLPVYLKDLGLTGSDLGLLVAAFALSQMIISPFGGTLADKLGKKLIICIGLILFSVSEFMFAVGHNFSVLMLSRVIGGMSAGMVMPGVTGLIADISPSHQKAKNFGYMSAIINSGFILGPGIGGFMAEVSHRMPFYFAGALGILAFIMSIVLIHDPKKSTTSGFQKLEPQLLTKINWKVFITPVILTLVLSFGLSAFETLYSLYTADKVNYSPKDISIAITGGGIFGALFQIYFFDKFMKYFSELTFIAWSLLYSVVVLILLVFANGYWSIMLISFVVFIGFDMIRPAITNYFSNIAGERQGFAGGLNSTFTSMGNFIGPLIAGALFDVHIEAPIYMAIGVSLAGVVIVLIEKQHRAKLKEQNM
In words: Inhibition of NorA in Staphylococcus aureus 1199B assessed as reduction in ethidium bromide efflux at 50 uM by fluorimetry after 5 mins. Summed up:
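S. aureus SA-1199B (NorA overexpressing via promoter up-mutation; GrlA A116E), EtBr-loaded cells. EtBr loss measured fluorometrically over a 5 min time course, in duplicate, as mean total efflux. Percent reduction calculated versus efflux without compound. Test compound at 50 μM; increasing concentrations were also run for dose-response profiles.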

Where only a bound is given, the exact number is not on record here.

In the case of `O=C(O)c1ccc(N2C(=O)C[C@@H](S/C(=N\c3ccccc3)Nc3ccccc3)C2=O)cc1`, the inhibition was determined as 0%.

Consider `COc1ccc(-c2cc(=O)c3ccccc3n2C)cc1`, for which the inhibition was determined as 0%.

As for `CCOC(=O)c1cn(C2CC2)c2cc(N3CCC4=C(C3)/C(=N/OC)CCS4)c(N)cc2c1=O`, the inhibition was 74.5%.

With `COc1cc2c(=O)cc(-c3ccc(O)cc3)n(C)c2cc1OC`, the inhibition turned out to be 0%.

On to `COc1cc(/C=C2\S/C(=N\c3ccccc3)N(c3ccccc3)C2=O)cc(Cl)c1OCC(N)=O`, for which the inhibition is 18.3%.

On to `C=CCOc1c(I)cc(/C=C2\C(=O)N(c3ccc(C(=O)O)cc3)N=C2c2ccccc2)cc1OC`, for which the inhibition is 3.8%.

`COc1ccccc1C1=Nc2ccccc2SC1`: the inhibition amounted to 0%.

With `CCOc1ccc(-c2cc(=O)c3ccccc3n2C)cc1`, the inhibition came out at 10.8%.

On to `OCCN1CCN(CC/C=C2\c3ccccc3Sc3ccc(C(F)(F)F)cc32)CC1`, for which the inhibition turned out to be 72%.

Take `Cc1ccc([C@H]2C(C#N)=C(N)Oc3cc(C)oc(=O)c32)o1`: the inhibition came to 0%.

Turning to `CCN(CC)CCOc1cc(-c2ccc(OCCN3CCCCC3)cc2)nc2ccccc12`, the inhibition worked out at 65.6%.

Consider `CCOC(=O)c1cn(C2CC2)c2c(C)c(N3CCC4=C(C3)C(=O)CCS4)c(N)cc2c1=O`, for which the inhibition amounted to 36.8%.

Take `Cn1c(-c2ccc(OCCN3CCOCC3)cc2)cc(=O)c2ccccc21`: the inhibition came to 0%.

With `Cn1c(-c2ccc(OCCN3CCCCC3)cc2)cc(=O)c2ccccc21`, the inhibition came to 19.8%.

`CCOC(=O)c1cn(C2CC2)c2cc(N3CCC4=C(C3)/C(=N/O)C(C)CS4)c(F)cc2c1=O` (centres undefined): the inhibition came out at 22.5%.

`Cc1ccc(S(=O)(=O)Nc2ccc3[nH]c(-c4ccco4)nc3c2)cc1`: the inhibition amounted to 67.5%.

On to `CCCOc1ccc(-c2cc(OCCN3CCCCC3)c3ccccc3n2)cc1`, for which the inhibition was 88.5%.

Consider `CC(C)N1C(=O)S/C(=C/c2cc(Br)ccc2OCc2ccc(C(=O)O)cc2)C1=O`, for which the inhibition is 3.1%.

On to `Cn1c(-c2ccc(O)cc2)cc(=O)c2ccccc21`, for which the inhibition was 0%.

In the case of `c1ccc(CCN(Cc2ccccc2)Cc2cccc(OCc3ccccc3)c2)cc1`, the inhibition is 0%.

On to `Cc1ccc(N(CC(=O)Nc2ccc(C(N)=O)cc2)S(=O)(=O)c2ccccc2)cc1C`, for which the inhibition turned out to be 0.6%.

As to `CN(C)CCOc1ccc(-c2cc(=O)c3ccccc3n2C)cc1`, the inhibition was 4.4%.

With `COc1cc2c(=O)cc(-c3ccccc3)n(C)c2cc1OC`, the inhibition was 9.4%.

Take `CN(C)CCCN1c2ccccc2Sc2ccc(Cl)cc21`: the inhibition was 76%.

In the case of `N#Cc1c(SCc2ccc(C(=O)O)cc2)nc2c(c1C(F)(F)F)CCCCC2`, the inhibition turned out to be 67.1%.

`CCc1c(O)nc(SCC(=O)Nc2nc3ccccc3s2)[nH]c1=O`: the inhibition turned out to be 19.1%.

On to `Cc1ccc(S(=O)(=O)Nc2ccc3c(c2)ncn3-c2ccccc2)cc1`, for which the inhibition turned out to be 0%.

For the molecule `CCOC(=O)CCCSc1nc2c(c(C(F)(F)F)c1C#N)CC(C)CC2` (centres undefined), the inhibition was found to be 48.6%.

For `Cc1sc([C@@H]2C(C#N)=C(N)OC3=C2C(=O)CC(C)(C)C3)cc1COc1ccc(Br)cc1`, the inhibition was 0%.

Take `Fc1ccc([C@@H]2CCNC[C@H]2COc2ccc3c(c2)OCO3)cc1`: the inhibition turned out to be 73%.

As to `CCOC(=O)Nc1ccc2c(c1)N(C(=O)CCN1CCN(CCO)CC1)c1ccccc1CC2`, the inhibition came to 0%.

As to `CCOC(=O)c1cn(C2CC2)c2c(C)c(N3CCC4=C(C3)/C(=N/OC)CCS4)c(N)cc2c1=O`, the inhibition turned out to be 54.4%.

On to `CCOC(=O)c1cn(C2CC2)c2c(C)c(N3CCC4=C(C3)/C(=N/OC)C(C)CS4)c(N)cc2c1=O` (centres undefined), for which the inhibition was determined as 21.4%.

On to `CN1CC[C@H](c2ccc(F)cc2)[C@@H](COc2ccc3c(c2)OCO3)C1`, for which the inhibition was 85%.

Take `CC(C)Oc1ccc(-c2cc(=O)c3ccccc3n2C)cc1`: the inhibition was 10.3%.

On to `COc1cc(/C=C2\S/C(=N\c3ccccc3)N([C@@H]3CCCC[C@@H]3C)C2=O)ccc1OCC(=O)O`, for which the inhibition was 32.6%.

Take `N#Cc1c(SCc2ccc(Cl)nc2)nc2c(c1C(F)(F)F)CCCC2`: the inhibition was 41.3%.

Regarding `CN1CCN(CCCN2c3ccccc3Sc3ccc(Cl)cc32)CC1`, the inhibition was greater than 78%.

As for `Cc1cc(C)cc(/N=C2\S/C(=C\c3ccc(C(=O)O)cc3)C(=O)N2c2cc(C)cc(C)c2)c1`, the inhibition was 55%.

On to `Cn1c(-c2ccc(O)cc2)cc(=O)c2cc(O)c(O)cc21`, for which the inhibition turned out to be 0%.

Regarding `COc1cc(/C=C2/SC(Nc3ccccc3F)=NC2=O)ccc1OCC(=O)O`, the inhibition is 11.9%.

As for `CCOC(=O)c1cn(C2CC2)c2cc(N3CCC4=C(C3)C(O)CCS4)c(N)cc2c1=O` (centres undefined), the inhibition stood at 26.3%.

Turning to `CCCOc1ccc(-c2cc(=O)c3ccccc3o2)cc1`, the inhibition stood at 32.4%.

For `COc1ccc(/C=C/C(=O)NCCc2c[nH]c3ccccc23)cc1OC`, the inhibition came out at 84%.

Take `C[C@H](O)c1cccc(NC(=O)CC(c2ccccc2)c2ccccc2)c1`: the inhibition stood at 31.4%.

Take `CCOC(=O)c1cn(C2CC2)c2cc(N3CCNCC3)c(F)cc2c1=O`: the inhibition was found to be 20.8%.

With `CCOC(=O)c1cn(C2CC2)c2c(C)c(N3CCC4=C(C3)C(=O)C(C)CS4)c(N)cc2c1=O` (centres undefined), the inhibition is 50.5%.

Consider `CCC(C)N1C(=O)S/C(=C\c2ccc(N3CCCC3)o2)C1=O` (centres undefined), for which the inhibition is 0%.

With `CCCOc1ccc(-c2cc(=O)c3cc(OC)c(OC)cc3n2C)cc1`, the inhibition stood at 0%.

As to `CCOc1ccc(C2C(C(=O)Nc3cccnc3)=C(C)Nc3nc(CCCO)nn32)cc1OC` (centres undefined), the inhibition amounted to 14.8%.

Take `COc1ccccc1CNCc1cccc(C(F)(F)F)c1`: the inhibition stood at 30%.

In the case of `CCCOc1ccc(-c2cc(=O)c3ccccc3n2CCN(CC)CC)cc1`, the inhibition turned out to be 57.3%.

Take `Cc1ccc(S(=O)(=O)Nc2ccc3c(c2)nc(C)n3Cc2ccccc2)cc1`: the inhibition turned out to be 30.6%.

On to `CCOC(=O)C1SC(NC(=S)NC(=O)c2ccccc2)=NC1C` (centres undefined), for which the inhibition came out at 23.2%.

Consider `Cn1c(-c2ccccc2)cc(=O)c2cc(O)c(O)cc21`, for which the inhibition was determined as 0%.

Consider `CCOC(=O)c1cn(C2CC2)c2cc(N3CCC4=C(C3)/C(=N/OC)C(C)CS4)c(N)cc2c1=O` (centres undefined), for which the inhibition was determined as 19.7%.

Take `c1ccc(C2=Nc3ccccc3SC2)cc1`: the inhibition came to 0%.

`CCN(CC)CCOc1ccc(-c2cc(=O)c3ccccc3n2C)cc1`: the inhibition is 1.7%.

On to `CCOC(=O)c1cn(C2CC2)c2cc(N3CCC4=C(C3)/C(=N/OC)C(C)CS4)c(F)cc2c1=O` (centres undefined), for which the inhibition is 86.9%.

For `CCOC(=O)c1cn(C2CC2)c2cc(N3CCC4=C(C3)C(=O)C(C)CS4)c(N)cc2c1=O` (centres undefined), the inhibition was 63.5%.

In the case of `N#Cc1c(C(F)(F)F)cc(Cc2ccccc2)nc1SCc1ccc(C(=O)O)cc1`, the inhibition was 41.8%.

In the case of `CN1C(=O)S/C(=C/c2ccc(-c3cc(C(=O)O)ccc3Cl)o2)C1=O`, the inhibition turned out to be 20.9%.

With `CCOC(=O)CCSc1nc2c(c(C(F)(F)F)c1C#N)CC(C(C)(C)C)CC2` (centres undefined), the inhibition came to 25.2%.

Consider `COCCN1C(=O)/C(=C/c2ccc(O[C@@H](C)C(=O)O)c(OC)c2)S/C1=N\c1ccccc1`, for which the inhibition was 10.6%.

With `CCCCOc1ccc([C@H]2C(C#N)=C(N)Oc3cc(N(CC)CC)ccc32)cc1`, the inhibition amounted to 20.5%.

As for `CCOC(=O)c1cn(C2CC2)c2cc(N3CCC4=C(C3)/C(=N/O)C(C)CS4)c(N)cc2c1=O` (centres undefined), the inhibition amounted to 91.2%.

Take `O=C1NC(=O)/C(=C/c2ccc(-c3cc(C(=O)O)ccc3Cl)o2)S1`: the inhibition stood at 15.5%.

As to `CCOc1cc(C2C(C#N)=C(N)Oc3[nH]nc(C)c32)ccc1OCc1cccc(F)c1` (single isomer, unassigned), the inhibition amounted to 4.9%.

`CCCOc1ccc(C2=CSc3ccccc3N2C)cc1`: the inhibition was 0%.

As for `CCC(C)N1C(=O)S/C(=C\c2ccc(-c3cc(C(=O)O)ccc3Cl)o2)C1=O` (centres undefined), the inhibition was 74.7%.

Take `COc1cccc(CNC(C)C(O)c2ccccc2)c1` (centres undefined): the inhibition turned out to be 2.8%.

Regarding `CCOC(=O)c1cn(C2CC2)c2c(C)c(N3CCC4=C(C3)/C(=N/O)CCS4)c(N)cc2c1=O`, the inhibition worked out at 36.2%.

On to `OCCN1CCN(CCCN2c3ccccc3Sc3ccc(C(F)(F)F)cc32)CC1`, for which the inhibition was 75%.

On to `Cc1c(NS(=O)(=O)c2ccc(F)cc2)c(=O)n(-c2ccccc2)n1C`, for which the inhibition turned out to be 3.2%.

Regarding `CCCOc1ccc(-c2cc(O)c3ccccc3n2)cc1`, the inhibition turned out to be 0%.

For `CCCOc1ccc(-c2cc(=O)c3cc(OC)c(O)cc3n2C)cc1`, the inhibition came to 9.1%.

Regarding `CCCOc1ccc(-c2cc(OCCN(CC)CC)c3ccccc3n2)cc1`, the inhibition turned out to be 93.4%.

For the molecule `CCOC(=O)c1cn(C2CC2)c2c(C)c(N3CCC4=C(C3)C(O)CCS4)c(N)cc2c1=O` (centres undefined), the inhibition is 47.3%.

For `OCCN1CCN(CC/C=C2/c3ccccc3Sc3ccc(C(F)(F)F)cc32)CC1`, the inhibition amounted to 82%.

Take `COc1ccc(OC[C@@H]2CN(C)CC[C@H]2c2ccccc2)cc1` (relative stereo): the inhibition was found to be 50%.

As to `COc1ccc(OC[C@H]2CN(C)CC[C@@H]2c2ccccc2)cc1`, the inhibition was found to be 47%.

For the molecule `CCC(C)N1C(=O)S/C(=C/c2ccc(C(=O)O)cc2)C1=O` (centres undefined), the inhibition turned out to be 0%.

As for `CCOC(=O)c1cn(C2CC2)c2c(C)c(N3CCC4=C(C3)/C(=N/O)C(C)CS4)c(N)cc2c1=O` (centres undefined), the inhibition came out at 90%.

As for `Fc1ccc(C2=Nc3ccccc3SC2)cc1`, the inhibition was found to be 0%.

The record behind these values is ChEMBL document CHEMBL1649083, “Discovery of novel inhibitors of the NorA multidrug transporter of Staphylococcus aureus” (2011).
